Results: ChEMBL document CHEMBL5705888, “Substrate specificity and inhibitors of LRRK2, a protein kinase mutated in Parkinson's disease” (Biochem J, 2009)
Calls of active or inactive are those of the source. The rule behind the calls is not given here.

Legend:
[1] = target: AMP-activated protein kinase, AMPK (Homo sapiens) (UniProt P54646+O43741+P54619+Q9UGJ0+Q9Y478+Q13131+Q9UGI9); test: Inhibition of AMPK (unknown origin) at 1 uM incubated for 30 mins in presence of [gamma-33P]ATP by multidrop micro reagent based assay relative to control; values are per cent of control
[2] = target: T1, Inhibitor of nuclear factor kappa-B kinase subunit epsilon (Homo sapiens) (UniProt Q14164); test: Inhibition of IKKepsilon (unknown origin) at 1 uM incubated for 30 mins in presence of [gamma-33P]ATP by multidrop micro reagent based assay relative to control
T1 sequence (whole entry): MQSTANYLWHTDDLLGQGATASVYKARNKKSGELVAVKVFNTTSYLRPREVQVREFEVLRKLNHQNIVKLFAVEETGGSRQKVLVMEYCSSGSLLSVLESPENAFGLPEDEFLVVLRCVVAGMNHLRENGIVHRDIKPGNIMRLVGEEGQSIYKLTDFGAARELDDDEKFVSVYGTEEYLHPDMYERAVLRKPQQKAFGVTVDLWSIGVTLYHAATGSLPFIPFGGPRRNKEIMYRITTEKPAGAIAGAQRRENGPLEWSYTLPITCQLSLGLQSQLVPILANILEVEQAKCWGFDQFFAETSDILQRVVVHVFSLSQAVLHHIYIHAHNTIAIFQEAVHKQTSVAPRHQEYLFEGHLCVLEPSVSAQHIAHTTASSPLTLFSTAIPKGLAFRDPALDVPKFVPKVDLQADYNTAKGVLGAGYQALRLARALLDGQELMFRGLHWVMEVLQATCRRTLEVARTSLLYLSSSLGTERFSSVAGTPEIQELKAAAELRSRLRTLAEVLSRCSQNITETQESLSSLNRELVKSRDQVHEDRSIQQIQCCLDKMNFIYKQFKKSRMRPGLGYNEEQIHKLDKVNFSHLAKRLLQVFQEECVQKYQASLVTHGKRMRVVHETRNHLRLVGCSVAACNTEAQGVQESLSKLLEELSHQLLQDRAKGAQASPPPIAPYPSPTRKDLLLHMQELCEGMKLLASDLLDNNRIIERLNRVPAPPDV

[3] = target: T2, Leucine-rich repeat serine/threonine-protein kinase 2 (Homo sapiens, UniProt Q5S007); test: Inhibition of LRRK2 in human Flp-In-T-REx-293 cells assessed as inhibition of ERM phosphorylation at 10 uM incubated for 1 hr in presence of LRRKtide by immunoblot analysis; type: cell-based
T2 sequence (Q5S007 whole entry): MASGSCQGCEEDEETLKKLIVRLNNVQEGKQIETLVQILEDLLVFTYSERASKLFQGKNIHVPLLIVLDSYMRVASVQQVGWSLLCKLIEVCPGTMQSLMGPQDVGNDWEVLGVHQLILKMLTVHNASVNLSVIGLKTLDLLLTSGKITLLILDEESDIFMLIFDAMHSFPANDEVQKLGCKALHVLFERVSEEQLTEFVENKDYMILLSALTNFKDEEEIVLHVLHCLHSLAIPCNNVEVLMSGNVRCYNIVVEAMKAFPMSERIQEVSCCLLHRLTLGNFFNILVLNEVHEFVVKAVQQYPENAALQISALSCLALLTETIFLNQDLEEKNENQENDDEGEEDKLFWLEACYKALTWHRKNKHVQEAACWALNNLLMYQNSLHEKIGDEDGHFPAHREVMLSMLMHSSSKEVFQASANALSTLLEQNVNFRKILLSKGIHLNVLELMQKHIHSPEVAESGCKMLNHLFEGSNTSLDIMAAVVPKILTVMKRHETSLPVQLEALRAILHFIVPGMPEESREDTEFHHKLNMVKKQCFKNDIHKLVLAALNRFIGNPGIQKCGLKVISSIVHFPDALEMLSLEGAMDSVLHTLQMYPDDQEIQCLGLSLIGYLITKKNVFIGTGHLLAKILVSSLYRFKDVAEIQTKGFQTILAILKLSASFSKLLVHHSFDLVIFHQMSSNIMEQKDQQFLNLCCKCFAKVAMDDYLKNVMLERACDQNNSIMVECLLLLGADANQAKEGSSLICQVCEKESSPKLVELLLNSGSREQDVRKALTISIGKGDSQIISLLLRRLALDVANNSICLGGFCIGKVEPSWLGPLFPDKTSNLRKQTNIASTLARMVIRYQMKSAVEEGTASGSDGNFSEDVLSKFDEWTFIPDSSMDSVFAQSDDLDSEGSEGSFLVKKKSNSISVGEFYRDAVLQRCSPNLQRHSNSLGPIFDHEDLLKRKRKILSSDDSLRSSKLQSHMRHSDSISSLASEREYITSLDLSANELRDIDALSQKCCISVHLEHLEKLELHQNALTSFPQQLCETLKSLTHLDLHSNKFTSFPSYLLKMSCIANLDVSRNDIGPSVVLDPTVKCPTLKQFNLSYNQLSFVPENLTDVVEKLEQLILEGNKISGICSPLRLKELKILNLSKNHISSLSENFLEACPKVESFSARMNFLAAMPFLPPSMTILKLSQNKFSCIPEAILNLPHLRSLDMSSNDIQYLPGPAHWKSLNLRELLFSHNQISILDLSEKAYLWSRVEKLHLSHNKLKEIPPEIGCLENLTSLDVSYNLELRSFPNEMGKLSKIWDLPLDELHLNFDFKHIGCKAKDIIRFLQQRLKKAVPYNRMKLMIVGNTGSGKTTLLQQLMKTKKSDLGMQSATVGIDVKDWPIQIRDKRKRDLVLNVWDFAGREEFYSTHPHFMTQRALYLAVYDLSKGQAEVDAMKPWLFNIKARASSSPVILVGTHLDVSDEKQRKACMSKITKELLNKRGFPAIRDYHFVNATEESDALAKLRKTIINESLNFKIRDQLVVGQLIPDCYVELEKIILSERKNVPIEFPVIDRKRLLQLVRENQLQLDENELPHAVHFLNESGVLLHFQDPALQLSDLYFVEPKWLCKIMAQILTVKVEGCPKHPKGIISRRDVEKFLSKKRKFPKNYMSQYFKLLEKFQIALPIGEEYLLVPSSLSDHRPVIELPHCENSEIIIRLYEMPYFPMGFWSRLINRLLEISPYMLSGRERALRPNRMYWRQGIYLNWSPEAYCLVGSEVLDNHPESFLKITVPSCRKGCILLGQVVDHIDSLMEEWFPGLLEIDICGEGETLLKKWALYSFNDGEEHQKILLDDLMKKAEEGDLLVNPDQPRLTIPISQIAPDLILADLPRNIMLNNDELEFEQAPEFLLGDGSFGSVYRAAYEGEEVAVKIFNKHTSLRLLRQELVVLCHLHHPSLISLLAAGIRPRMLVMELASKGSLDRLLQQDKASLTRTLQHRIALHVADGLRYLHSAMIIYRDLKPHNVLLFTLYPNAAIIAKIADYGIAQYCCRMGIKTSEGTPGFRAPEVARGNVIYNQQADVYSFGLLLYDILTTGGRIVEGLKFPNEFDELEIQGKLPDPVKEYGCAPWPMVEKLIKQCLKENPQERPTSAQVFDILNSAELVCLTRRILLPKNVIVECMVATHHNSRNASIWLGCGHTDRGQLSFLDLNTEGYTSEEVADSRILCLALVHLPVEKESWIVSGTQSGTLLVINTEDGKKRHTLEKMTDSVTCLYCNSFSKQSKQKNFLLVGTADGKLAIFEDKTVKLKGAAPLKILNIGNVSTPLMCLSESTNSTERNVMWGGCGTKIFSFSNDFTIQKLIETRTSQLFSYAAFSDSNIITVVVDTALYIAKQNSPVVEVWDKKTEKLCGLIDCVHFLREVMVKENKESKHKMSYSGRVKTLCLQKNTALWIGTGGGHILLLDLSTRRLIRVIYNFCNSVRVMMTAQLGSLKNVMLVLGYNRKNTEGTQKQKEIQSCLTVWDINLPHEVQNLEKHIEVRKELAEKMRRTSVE
Method in brief: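 Flp-in T-REx cells carrying GFP-tagged G14V-Rho were left uninduced or induced with 1 μg/ml doxycycline. At 7 h, compound at 10 μM was added for 1 h. Cells were lysed in SDS lysis buffer, run on 4–12% gels and immunoblotted with pan-phospho-ERM antibody (1 μg/ml in milk/TBST containing 10 μg/ml LRRKtide).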

[4] = target: Rho-associated protein kinase 2 (Homo sapiens, UniProt O75116); test: Inhibition of ROCK2 in human Flp-In-T-REx-293 cells harboring GFP-tagged constitutively active G14V-Rho mutant assessed as inhibition of MYPT phosphorylation at Thr850 at 10 uM incubated for 1 hr by immunoblot analysis; type: cell-based
Rho-associated protein kinase 2, sequence (O75116 whole entry, looked up): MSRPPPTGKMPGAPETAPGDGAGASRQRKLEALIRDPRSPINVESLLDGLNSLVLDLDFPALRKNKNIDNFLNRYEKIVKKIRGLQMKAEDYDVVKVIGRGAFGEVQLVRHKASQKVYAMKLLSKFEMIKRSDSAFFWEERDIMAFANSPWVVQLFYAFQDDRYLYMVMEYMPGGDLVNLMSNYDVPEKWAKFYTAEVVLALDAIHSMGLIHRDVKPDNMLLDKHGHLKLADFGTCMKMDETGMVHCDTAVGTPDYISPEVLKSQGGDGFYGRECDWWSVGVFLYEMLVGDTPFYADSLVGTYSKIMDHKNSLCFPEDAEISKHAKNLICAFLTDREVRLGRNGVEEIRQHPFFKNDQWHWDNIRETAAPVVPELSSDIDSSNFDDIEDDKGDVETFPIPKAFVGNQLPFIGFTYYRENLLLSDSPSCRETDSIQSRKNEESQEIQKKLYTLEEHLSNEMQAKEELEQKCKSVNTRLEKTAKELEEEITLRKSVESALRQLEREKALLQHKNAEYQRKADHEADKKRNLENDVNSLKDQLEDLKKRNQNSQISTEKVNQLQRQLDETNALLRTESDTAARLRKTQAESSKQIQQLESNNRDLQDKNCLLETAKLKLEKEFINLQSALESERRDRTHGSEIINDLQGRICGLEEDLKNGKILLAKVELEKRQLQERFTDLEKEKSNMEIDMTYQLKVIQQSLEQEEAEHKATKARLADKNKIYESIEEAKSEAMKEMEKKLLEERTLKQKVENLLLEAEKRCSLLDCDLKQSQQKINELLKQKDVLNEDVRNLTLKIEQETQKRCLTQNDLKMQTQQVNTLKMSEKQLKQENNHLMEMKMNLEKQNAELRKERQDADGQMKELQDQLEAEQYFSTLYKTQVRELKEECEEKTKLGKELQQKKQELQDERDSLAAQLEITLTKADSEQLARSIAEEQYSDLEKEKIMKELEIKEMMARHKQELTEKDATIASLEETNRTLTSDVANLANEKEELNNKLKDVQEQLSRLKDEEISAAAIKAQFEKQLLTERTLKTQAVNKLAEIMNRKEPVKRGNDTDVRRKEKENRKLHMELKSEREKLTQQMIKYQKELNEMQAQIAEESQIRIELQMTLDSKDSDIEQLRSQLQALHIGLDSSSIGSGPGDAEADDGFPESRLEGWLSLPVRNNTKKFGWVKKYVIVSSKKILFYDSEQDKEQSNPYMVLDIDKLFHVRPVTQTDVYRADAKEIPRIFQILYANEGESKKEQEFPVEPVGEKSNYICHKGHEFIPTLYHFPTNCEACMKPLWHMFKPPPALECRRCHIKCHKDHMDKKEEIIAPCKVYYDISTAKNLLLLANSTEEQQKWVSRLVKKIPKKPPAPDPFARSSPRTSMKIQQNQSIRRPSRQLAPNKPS
Method in brief: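 Flp-In T-REx cells carrying GFP-tagged G14V-Rho were induced with 1 μg/ml doxycycline in the medium. Seven hours after induction, cells were treated with 10 μM inhibitor for 1 h. They were then lysed directly in SDS lysis buffer and run on 4–12% gels. Blots were probed with anti-MYPT pThr850 (1 μg/ml in 5% BSA/TBST), followed by HRP secondary and ECL detection.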

[5] = target: T3, Serine/threonine-protein kinase 3 (Homo sapiens) (UniProt Q13188); test: Inhibition of MST2 (unknown origin) at 1 uM incubated for 30 mins in presence of [gamma-33P]ATP by multidrop micro reagent based assay relative to control; values are per cent of control
T3 sequence (whole entry): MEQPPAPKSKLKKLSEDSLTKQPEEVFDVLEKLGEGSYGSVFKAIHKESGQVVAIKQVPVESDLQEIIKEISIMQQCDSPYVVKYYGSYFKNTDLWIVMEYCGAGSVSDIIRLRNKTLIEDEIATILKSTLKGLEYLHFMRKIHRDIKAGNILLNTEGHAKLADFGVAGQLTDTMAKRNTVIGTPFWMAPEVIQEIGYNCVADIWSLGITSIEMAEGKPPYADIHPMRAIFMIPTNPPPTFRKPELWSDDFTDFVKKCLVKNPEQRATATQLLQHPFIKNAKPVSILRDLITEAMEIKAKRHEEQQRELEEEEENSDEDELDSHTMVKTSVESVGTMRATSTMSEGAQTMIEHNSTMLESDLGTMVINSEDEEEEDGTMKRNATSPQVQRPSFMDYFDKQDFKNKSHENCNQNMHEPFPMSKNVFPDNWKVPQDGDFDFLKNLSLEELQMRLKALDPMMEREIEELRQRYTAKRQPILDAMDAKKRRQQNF

[6] = target: T2, Leucine-rich repeat serine/threonine-protein kinase 2; test: Inhibition of LRRK2 (unknown origin) at 1 uM incubated for 30 mins in presence of [gamma-33P]ATP by multidrop micro reagent based assay relative to control; values are per cent of control
[7] = target: Serine/threonine-protein kinase PAK 6 (Homo sapiens) (UniProt Q9NQU5); test: Inhibition of PAK6 (unknown origin) at 1 uM incubated for 30 mins in presence of [gamma-33P]ATP by multidrop micro reagent based assay relative to control
[8] = target: Tyrosine-protein kinase Yes (Homo sapiens) (UniProt P07947); test: Inhibition of YES1 (unknown origin) at 1 uM incubated for 30 mins in presence of [gamma-33P]ATP by multidrop micro reagent based assay relative to control; values are per cent of control
[9] = target: Mitogen-activated protein kinase kinase kinase 11 (Homo sapiens) (UniProt Q16584); test: Inhibition of MLK3 (unknown origin) at 1 uM incubated for 30 mins in presence of [gamma-33P]ATP by multidrop micro reagent based assay relative to control; values are per cent of control
Mitogen-activated protein kinase kinase kinase 11 (Homo sapiens), sequence (Q16584 whole entry, looked up): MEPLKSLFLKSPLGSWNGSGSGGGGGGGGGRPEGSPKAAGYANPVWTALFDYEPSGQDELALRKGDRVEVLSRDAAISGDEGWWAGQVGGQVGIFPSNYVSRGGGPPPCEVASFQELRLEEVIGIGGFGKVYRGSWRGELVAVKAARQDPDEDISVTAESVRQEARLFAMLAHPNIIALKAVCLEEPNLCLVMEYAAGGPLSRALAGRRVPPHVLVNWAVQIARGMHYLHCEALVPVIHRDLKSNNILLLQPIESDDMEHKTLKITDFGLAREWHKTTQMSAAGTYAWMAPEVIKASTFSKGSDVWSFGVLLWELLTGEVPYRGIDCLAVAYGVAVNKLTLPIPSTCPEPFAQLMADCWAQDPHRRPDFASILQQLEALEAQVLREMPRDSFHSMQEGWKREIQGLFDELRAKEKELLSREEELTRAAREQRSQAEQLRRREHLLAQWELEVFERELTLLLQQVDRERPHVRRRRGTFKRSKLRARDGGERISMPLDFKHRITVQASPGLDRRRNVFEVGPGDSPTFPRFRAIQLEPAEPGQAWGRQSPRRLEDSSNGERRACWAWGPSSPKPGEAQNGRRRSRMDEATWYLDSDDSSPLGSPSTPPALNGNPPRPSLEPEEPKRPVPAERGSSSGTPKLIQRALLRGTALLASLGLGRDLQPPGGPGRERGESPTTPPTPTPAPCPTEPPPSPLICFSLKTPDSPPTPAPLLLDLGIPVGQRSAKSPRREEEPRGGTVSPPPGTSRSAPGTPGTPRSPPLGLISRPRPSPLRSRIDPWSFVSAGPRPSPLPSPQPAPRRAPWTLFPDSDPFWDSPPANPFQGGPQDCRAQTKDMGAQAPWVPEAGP

[10] = target: Protein kinase C alpha type (Homo sapiens) (UniProt P17252); test: Inhibition of PKCalpha (unknown origin) at 1 uM incubated for 30 mins in presence of [gamma-33P]ATP by multidrop micro reagent based assay relative to control; values are per cent of control
[11] = system: Leucine-rich repeat serine/threonine-protein kinase 2 (Homo sapiens), Q5S007 [G2019S]; test: Inhibition of LRRK2 G2019S mutant (unknown origin) at 1 uM incubated for 30 mins in presence of [gamma-33P]ATP by multidrop micro reagent based assay relative to control; values are per cent of control
Leucine-rich repeat serine/threonine-protein kinase 2 (Homo sapiens), Q5S007 [G2019S], sequence (Q5S007 whole entry G2019S): as the sequence (Q5S007 whole entry) above, with G2019S counted along it

| SMILES | residual activity [1] [%] | residual activity [2] [%] | inhibition [3] | inhibition [4] | residual activity [5] [%] | residual activity [6] [%] | residual activity [7] [%] | residual activity [8] [%] | residual activity [9] [%] | residual activity [10] [%] | residual activity [11] [%] |
| --- | --- | --- | --- | --- | --- | --- | --- | --- | --- | --- | --- |
| CCN(CC)CCNC(=O)c1c(C)[nH]c(/C=C2\C(=O)Nc3ccc(F)cc32)c1C | 15 | 63 | inactive | – | – | – | – | – | – | – | – |
| C[C@@H](N)[C@H]1CC[C@H](C(=O)Nc2ccncc2)CC1 | – | – | inactive | Active | – | – | – | – | – | – | – |
| CC1=C(C(=O)Nc2cc3cn[nH]c3cc2F)C(c2ccc(C(F)(F)F)cc2)CC(=O)N1 (stereo unspecified) | 78 | 109 | inactive | Active | 108 | 98 | 109 | 58 | 116 | 82 | 97 |
| Cc1cncc2cccc(S(=O)(=O)N3CCCNC[C@@H]3C)c12 | 45 | 80 | inactive | Active | 41 | 20 | 103 | 76 | 85 | 70 | 13 |
| CCn1c(-c2nonc2N)nc2cnc(Oc3cccc(NC(=O)c4ccc(OCCN5CCOCC5)cc4)c3)cc21 [GSK-269962A] | – | 66 | inactive | – | 98 | 71 | 106 | 114 | 97 | 32 | 66 |
